# Laboratory results reported in publication PMC6980386 (Traffic (Copenhagen, Denmark), 2019).
# Tests used:
# FL huCD4 V13L;A17L = FL huCD4 V13L;A17L (Homo sapiens, UniProt P01730, A17L/V13L); experiment: CADA down-modulation of cellular huCD4; type: cell-based; settings: HEK293T, 48h
# Outline: (§1)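 HEK293T cells, seeded overnight in DMEM with 10% serum, 1 mM sodium pyruvate and 0.075% NaHCO₃, were lipofected with full-length human CD4 (WT or mutant). Test compound in DMSO was added 6 h post-transfection as 1:5 serial dilutions (50–0.016 μM) for 48 h. Surface CD4 was stained with FITC/APC anti-CD4 (SK3) and read by flow cytometry. IC50 is 50% of the untreated signal, from four-parameter fits of ≥3 replicate experiments. FC is mutant/WT mean IC50.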
# huCD4_1–32-YFP A17V = huCD4_1–32-YFP A17V (Homo sapiens, UniProt P01730, A17V); experiment: CADA inhibition of huCD4_1–32-YFP secretion; type: cell-based
# Outline: (§2)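 HEK293T cells were lipofected with human CD4 residues 1–32 fused to the N-terminus of YFP (secreted, no membrane anchor). Test compound was added 6 h post-transfection as 1:5 serial dilutions (50–0.016 μM) for 48 h. Supernatant was captured on GFP-Trap magnetic beads for 1 h, washed in PBS, and YFP was read by flow cytometry. IC50 is 50% of the untreated control, from four-parameter fits of ≥3 replicate experiments. FC is mutant/WT mean IC50.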
# huCD4_1–32-YFP L16A = huCD4_1–32-YFP L16A (Homo sapiens, UniProt P01730, L16A); experiment: CADA inhibition of huCD4_1–32-YFP secretion; type: cell-based
# Outline: (§3)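 HEK293T cells were grown in DMEM with 10% FBS and 10 mM HEPES, seeded and left to adhere overnight, then transiently transfected with plasmid by Lipofectamine. Test compound was added 6 h after transfection as a 1:5 serial dilution (50 to 0.016 μM) for 48 h. Secreted YFP in the supernatant was captured on GFP-Trap magnetic beads for 1 h, washed with PBS and measured by flow cytometry. IC50 is the concentration that halves the signal relative to the untreated control, taken from a four-parameter fit of at least three replicate experiments. FC is the mutant mean IC50 divided by the WT mean IC50.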
# huCD4_1–32-YFP R8A = huCD4_1–32-YFP R8A (Homo sapiens, UniProt P01730, R8A); experiment: CADA inhibition of huCD4_1–32-YFP secretion; type: cell-based; settings: read-out: Secreted YFP IC50 (μM) Mean, HEK293T, CADA 48h
# Outline: as §3
# FL huCD4 Q15A = FL huCD4 Q15A (Homo sapiens, UniProt P01730, Q15A); experiment: CADA down-modulation of cellular huCD4; type: cell-based
# Outline: as §1
# FL huCD4 L10A = FL huCD4 L10A (Homo sapiens, UniProt P01730, L10A); experiment: CADA down-modulation of cellular huCD4; type: cell-based
# Outline: as §1
# FL huCD4 K26E = FL huCD4 K26E (Homo sapiens, UniProt P01730, K26E); experiment: CADA down-modulation of cellular huCD4; type: cell-based; settings: HEK293T, 48h
# Outline: (§4)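 Transient transfection of HEK293T cells (Lipofectamine), seeded the night before. Test compound added 6 h post-transfection as a serial 1:5 dilution from 50 to 0.016 μM, then 48 h culture. Surface CD4 stained with FITC- or APC-labelled anti-human CD4 (clone SK3) and read by flow cytometry. IC50 is the concentration reducing signal to 50% of untreated control, interpolated from four-parameter curves (≥3 replicate experiments; 95% CI).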
# huCD4_1–32-YFP K32A = huCD4_1–32-YFP K32A (Homo sapiens, UniProt P01730, K32A); experiment: CADA inhibition of huCD4_1–32-YFP secretion; type: cell-based; settings: read-out: Secreted YFP IC50 (μM) Mean, HEK293T, CADA 48h
# Outline: as §3
# [1] = target: truncated huCD4 D1D2 P20A (Homo sapiens, UniProt P01730, P20A); experiment: Cell-free in vitro translation and translocation; type: biochemical
# Outline: (§5)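 Truncated huCD4 D1D2 (lacking glycosylation sites and membrane anchor) was made by PCR and transcribed with T7. Proteinase K protection ran 30 min on ice and was quenched with PMSF. Products were separated by SDS-PAGE and imaged by phosphor imaging. The SP-cleaved band was normalised to the matching control. Data are from 2–5 independent experiments, compared with WT by Welch t test.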
# FL huCD4 L18A = FL huCD4 L18A (Homo sapiens, UniProt P01730, L18A); experiment: CADA down-modulation of cellular huCD4; type: cell-based
# Outline: as §1
# FL huCD4 Q24A = FL huCD4 Q24A (Homo sapiens, UniProt P01730, Q24A); experiment: CADA down-modulation of cellular huCD4; type: cell-based
# Outline: as §1
# huCD4_1–32-YFP G25A = huCD4_1–32-YFP G25A (Homo sapiens, UniProt P01730, G25A); experiment: CADA inhibition of huCD4_1–32-YFP secretion; type: cell-based
# Outline: as §2
# huCD4_1–32-YFP L19A = huCD4_1–32-YFP L19A (Homo sapiens, UniProt P01730, L19A); experiment: CADA inhibition of huCD4_1–32-YFP secretion; type: cell-based
# Outline: as §3
# FL huCD4 K27R = FL huCD4 K27R (Homo sapiens, UniProt P01730, K27R); experiment: CADA down-modulation of cellular huCD4; type: cell-based; settings: HEK293T, 48h
# Outline: as §1
# huCD4_1–32-YFP P6A = huCD4_1–32-YFP P6A (Homo sapiens, UniProt P01730, P6A); experiment: CADA inhibition of huCD4_1–32-YFP secretion; type: cell-based
# Outline: as §3
# FL huCD4 K32A = FL huCD4 K32A (Homo sapiens, UniProt P01730, K32A); experiment: CADA down-modulation of cellular huCD4; type: cell-based; settings: read-out: Cellular huCD4 IC50 (μM) Mean, HEK293T, CADA 48h
# Outline: as §1
# FL huCD4 K27E = FL huCD4 K27E (Homo sapiens, UniProt P01730, K27E); experiment: CADA down-modulation of cellular huCD4; type: cell-based; settings: HEK293T, 48h
# Outline: as §4
# FL huCD4 WT = FL huCD4 WT (Homo sapiens, UniProt P01730); experiment: CADA down-modulation of cellular huCD4; type: cell-based
# Outline: as §1
# FL huCD4 Q15A;P20A = FL huCD4 Q15A;P20A (Homo sapiens, UniProt P01730, P20A/Q15A); experiment: CADA down-modulation of cellular huCD4; type: cell-based; settings: HEK293T, 48h
# Outline: as §1
# [2] = target: truncated huCD4 D1D2 Q15A;P20A (Homo sapiens, UniProt P01730, P20A/Q15A); experiment: Cell-free in vitro translation and translocation; type: biochemical
# Outline: as §5
# FL huCD4 V5A = FL huCD4 V5A (Homo sapiens, UniProt P01730, V5A); experiment: CADA down-modulation of cellular huCD4; type: cell-based
# Outline: as §1
# [3] = + less, − more sensitive to CADA
# [4] = read-out: Secreted YFP IC50 (μM) Mean, HEK293T, CADA 48h
# [5] = read-out: Cellular huCD4 IC50 (μM) Mean, HEK293T, CADA 48h
structure (smiles),measurement,setting,value
"C=C1CN(S(=O)(=O)c2ccc(C)cc2)CCCN(Cc2ccccc2)CCCN(S(=O)(=O)c2ccc(C)cc2)C1 [CADA, Cyclotriazadisulfonamide]",sensitivity to CADA,FL huCD4 V13L;A17L,nearly full resistance to CADA
same,Secreted YFP FC (fold change of mean IC50 relative to WT),huCD4_1–32-YFP A17V; [3],>+39
same,IC50,huCD4_1–32-YFP A17V; [4],> 50 µM
same,Secreted YFP FC (fold change of mean IC50 relative to WT),huCD4_1–32-YFP L16A; [3],−3.2
same,IC50,huCD4_1–32-YFP L16A; [4],0.4 µM
same,IC50,huCD4_1–32-YFP R8A,> 50 µM
same,Cellular huCD4 FC (fold change of mean IC50 relative to WT),FL huCD4 Q15A; [3],>+93
same,IC50,FL huCD4 Q15A; [5],> 50 µM
same,Cellular huCD4 FC (fold change of mean IC50 relative to WT),FL huCD4 L10A; [3],−2.7
same,IC50,FL huCD4 L10A; [5],0.2 µM
same,sensitivity to CADA,FL huCD4 K26E,copied the alanine substitution phenotypes
same,IC50,huCD4_1–32-YFP K32A,17.6 µM
same,inhibitory effect of CADA on protein translocation compared to WT,[1]; 15 μM CADA,significantly reduced
same,effect of CADA on co-translational translocation,[1]; increasing doses of CADA,"still responded to CADA, although to a lesser extent as compared to WT huCD4"
same,Cellular huCD4 FC (fold change of mean IC50 relative to WT),FL huCD4 L18A; [3],−5.4
same,IC50,FL huCD4 L18A; [5],0.1 µM
same,Cellular huCD4 FC (fold change of mean IC50 relative to WT),FL huCD4 Q24A; [3],+2.3
same,IC50,FL huCD4 Q24A; [5],1.22 µM
same,Secreted YFP FC (fold change of mean IC50 relative to WT),huCD4_1–32-YFP G25A; [3],−3.6
same,IC50,huCD4_1–32-YFP G25A; [4],0.35 µM
same,Secreted YFP FC (fold change of mean IC50 relative to WT),huCD4_1–32-YFP L19A; [3],+3.6
same,IC50,huCD4_1–32-YFP L19A; [4],4.57 µM
same,sensitivity to CADA,FL huCD4 K27R,kept full sensitivity to CADA
same,Secreted YFP FC (fold change of mean IC50 relative to WT),huCD4_1–32-YFP P6A; [3],−2.3
same,IC50,huCD4_1–32-YFP P6A; [4],0.55 µM
same,IC50,FL huCD4 K32A,1.42 µM
same,sensitivity to CADA,FL huCD4 K27E,copied the alanine substitution phenotypes
same,Cellular huCD4 FC (fold change of mean IC50 relative to WT),FL huCD4 WT; [3],1.00
same,IC50,FL huCD4 WT; [5],0.54 µM
same,sensitivity to CADA,FL huCD4 Q15A;P20A,no longer responded to CADA
same,inhibitory effect of CADA on protein translocation compared to WT,[2]; 15 μM CADA,responded significantly less to CADA
same,effect of CADA on co-translational translocation,[2]; increasing doses of CADA,full resistance to CADA
same,Cellular huCD4 FC (fold change of mean IC50 relative to WT),FL huCD4 V5A; [3],−1.9
same,IC50,FL huCD4 V5A; [5],0.29 µM
